Source: ChEMBL document CHEMBL3580561, “Mitigation of Acetylcholine Esterase Activity in the 1,7-Diazacarbazole Series of Inhibitors of Checkpoint Kinase 1” (J Med Chem, 2015)

Legend:
[1] = molecular target: T1, Serine/threonine-protein kinase Chk1 (Homo sapiens, UniProt O14757); experiment: Inhibition of human recombinant Chk1 using biotinylated AKT substrate after 30 mins by Alphascreen biochemical assay
T1 sequence (O14757 whole entry): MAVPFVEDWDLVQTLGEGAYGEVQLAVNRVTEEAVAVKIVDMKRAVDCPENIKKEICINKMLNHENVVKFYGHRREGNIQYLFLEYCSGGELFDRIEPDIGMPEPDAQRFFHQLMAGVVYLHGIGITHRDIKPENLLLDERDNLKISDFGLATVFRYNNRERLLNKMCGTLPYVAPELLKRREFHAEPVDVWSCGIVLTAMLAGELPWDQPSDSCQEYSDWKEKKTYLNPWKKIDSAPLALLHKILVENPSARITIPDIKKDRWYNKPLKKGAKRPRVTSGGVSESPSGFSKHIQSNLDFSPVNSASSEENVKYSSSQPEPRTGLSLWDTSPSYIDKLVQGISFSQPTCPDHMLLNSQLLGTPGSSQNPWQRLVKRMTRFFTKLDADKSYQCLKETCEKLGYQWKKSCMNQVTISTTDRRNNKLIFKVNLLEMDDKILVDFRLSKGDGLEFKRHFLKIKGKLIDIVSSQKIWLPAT

[2] = molecular target: T1, Serine/threonine-protein kinase Chk1; experiment: Inhibition of CHK1 in human HT29 cells assessed as phosphorylation of histone H3 after 24 hrs by checkpoint abrogation cellular assay; type: cell-based, HT-29
Acetylcholinesterase = Acetylcholinesterase (Homo sapiens, UniProt P22303); experiment: Inhibition of human acetylcholine esterase by horseradish peroxidase-coupled fluorescence assay
In short: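 Human AChE at 0.006 U/ml, with 0.25 μM acetylcholine chloride, 0.06 U/ml choline oxidase, 0.05 U/ml horseradish peroxidase and 200 μM Amplex Red, in proprietary buffer with test compound. Incubated 30 min at 25 °C. Fluorescence read.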

Chain of Acetylcholinesterase (P22303 whole entry): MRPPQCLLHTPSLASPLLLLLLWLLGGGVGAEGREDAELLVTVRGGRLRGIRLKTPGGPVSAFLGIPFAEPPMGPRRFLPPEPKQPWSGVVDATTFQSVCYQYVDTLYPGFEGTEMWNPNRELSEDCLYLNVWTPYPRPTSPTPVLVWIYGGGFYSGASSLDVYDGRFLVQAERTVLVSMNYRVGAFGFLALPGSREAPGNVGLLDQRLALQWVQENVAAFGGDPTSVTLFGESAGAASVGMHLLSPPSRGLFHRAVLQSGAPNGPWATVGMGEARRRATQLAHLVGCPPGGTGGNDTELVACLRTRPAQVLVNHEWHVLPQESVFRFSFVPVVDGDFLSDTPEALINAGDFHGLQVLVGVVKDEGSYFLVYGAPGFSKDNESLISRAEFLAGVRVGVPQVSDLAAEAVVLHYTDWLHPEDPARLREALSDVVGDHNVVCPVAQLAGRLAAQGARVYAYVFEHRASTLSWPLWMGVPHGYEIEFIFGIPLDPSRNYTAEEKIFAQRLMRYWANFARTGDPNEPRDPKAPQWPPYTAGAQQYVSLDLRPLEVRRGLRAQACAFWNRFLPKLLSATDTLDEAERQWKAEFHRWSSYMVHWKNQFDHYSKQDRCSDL

SMILES: CC1(C)CCCN(Cc2ccc(-c3cnc4[nH]c5cnc(C#N)cc5c4c3)cc2)C1
- IC50 [1]: 0.0094 µM
- EC50 [2]: 0.128 µM
- IC50 (Acetylcholinesterase): 3.33 µM

SMILES: CC(C)(c1ccc(-c2cnc3[nH]c4cnc(C#N)cc4c3c2)cc1)N1CCCCC1
- IC50 [1]: 0.0102 µM
- EC50 [2]: 0.228 µM
- IC50 (Acetylcholinesterase): 0.507 µM

SMILES: N#Cc1cc2c(cn1)[nH]c1ncc(-c3ccccn3)cc12
- IC50 [1]: 0.127 µM
- EC50 [2]: > 5 µM

SMILES: C[C@@H]1CCC[C@H](C)N1Cc1ccc(-c2cnc3[nH]c4cnc(C#N)cc4c3c2)cc1
- IC50 [1]: 0.0021 µM
- EC50 [2]: 0.0991 µM
- IC50 (Acetylcholinesterase): 0.135 µM

SMILES: c1cncc(-c2cc3c(cn2)[nH]c2ncc(-c4ccc(CN5CCCCC5)cc4)cc23)c1
- IC50 [1]: 0.00095 µM
- EC50 [2]: 0.0751 µM
- IC50 (Acetylcholinesterase): 0.493 µM

SMILES: CN1CCN(c2cccc(-c3cnc4[nH]c5cnc(C#N)cc5c4c3)c2)CC1
- IC50 [1]: 0.0019 µM
- EC50 [2]: 0.133 µM
- IC50 (Acetylcholinesterase): 4.77 µM

SMILES: N#Cc1cc2c(cn1)[nH]c1ncc(-c3cccc(CO)c3)cc12
- IC50 [1]: 0.0271 µM
- EC50 [2]: > 5 µM

SMILES: c1ncc(-c2cc3c(cn2)[nH]c2ncc(-c4ccc(CN5CCCCC5)cc4)cc23)s1
- IC50 [1]: 0.0013 µM
- EC50 [2]: 0.0627 µM
- IC50 (Acetylcholinesterase): 0.496 µM

SMILES: c1cc(-c2cc3c(cn2)[nH]c2ncc(-c4ccc(CN5CCCCC5)cc4)cc23)ccn1
- IC50 [1]: 0.0091 µM
- EC50 [2]: 1.57 µM
- IC50 (Acetylcholinesterase): 0.777 µM

SMILES: c1ncc(-c2cc3c(cn2)[nH]c2ncc(-c4ccc(CN5CCCCC5)cc4)cc23)cn1
- IC50 [1]: 0.0051 µM
- EC50 [2]: 0.163 µM
- IC50 (Acetylcholinesterase): 0.266 µM

SMILES: N#Cc1cc2c(cn1)[nH]c1ncc(O)cc12
- IC50 [1]: 0.0381 µM
- EC50 [2]: > 5 µM

SMILES: NC(=O)c1cc2c(cn1)[nH]c1ncc(-c3ccc(CN4CCCCC4)cc3)cc12
- IC50 [1]: 0.0043 µM
- EC50 [2]: 0.292 µM
- IC50 (Acetylcholinesterase): 0.217 µM

SMILES: N#Cc1cc2c(cn1)[nH]c1ncc(-c3ccc(CN4CCOCC4)cc3)cc12
- IC50 [1]: 0.0139 µM
- EC50 [2]: 0.216 µM
- IC50 (Acetylcholinesterase): 13.3 µM

SMILES: N#Cc1cc2c(cn1)[nH]c1ncc(-c3cccnc3)cc12
- IC50 [1]: 0.0765 µM
- EC50 [2]: > 5 µM

SMILES: Cn1cc(-c2cc3c(cn2)[nH]c2ncc(-c4ccc(CN5CCCCC5)cc4)cc23)cn1
- IC50 [1]: 0.00031 µM
- EC50 [2]: 0.009 µM
- IC50 (Acetylcholinesterase): 0.874 µM

SMILES: CC(=O)Nc1cccc(-c2cnc3[nH]c4cnc(C#N)cc4c3c2)c1
- IC50 [1]: 0.0135 µM
- EC50 [2]: 0.425 µM

SMILES: N#Cc1cc2c(cn1)[nH]c1ncc(-c3ccncc3)cc12
- IC50 [1]: 0.0427 µM
- EC50 [2]: > 5 µM

SMILES: N#Cc1cc2c(cn1)[nH]c1ncc(-c3nc(CN4CCCCC4)cs3)cc12
- IC50 [1]: 0.0136 µM
- EC50 [2]: 0.658 µM
- IC50 (Acetylcholinesterase): 0.018 µM

SMILES: N#Cc1cc2c(cn1)[nH]c1ncccc12
- IC50 [1]: 0.414 µM

SMILES: c1ncc(-c2cc3c(cn2)[nH]c2ncc(-c4ccc(CN5CCCCC5)cc4)cc23)o1
- IC50 [1]: 0.00046 µM
- EC50 [2]: 0.0239 µM
- IC50 (Acetylcholinesterase): 0.323 µM

SMILES: CCN1CCc2cc(-c3cnc4[nH]c5cnc(C#N)cc5c4c3)ccc2C1
- IC50 [1]: 0.0023 µM
- EC50 [2]: 0.152 µM
- IC50 (Acetylcholinesterase): 0.16 µM

SMILES: N#Cc1cc2c(cn1)[nH]c1ncc(-c3ccc(CN4CCC(F)CC4)cc3)cc12
- IC50 [1]: 0.005 µM
- EC50 [2]: 0.0958 µM
- IC50 (Acetylcholinesterase): 0.89 µM

SMILES: c1cc2c(cn1)[nH]c1ncc(-c3ccc(CN4CCCCC4)cc3)cc12
- IC50 [1]: 0.0186 µM
- EC50 [2]: 1.92 µM

SMILES: C[C@@H]1C[C@H](C)CN(Cc2ccc(-c3cnc4[nH]c5cnc(C#N)cc5c4c3)cc2)C1
- IC50 [1]: 0.0042 µM
- EC50 [2]: 0.209 µM
- IC50 (Acetylcholinesterase): 4.1 µM

SMILES: N#Cc1cc2c(cn1)[nH]c1ncc(-c3ccc(CO)cc3)cc12
- IC50 [1]: 0.0114 µM
- EC50 [2]: 0.938 µM

SMILES: N#Cc1cc2c(cn1)[nH]c1ncc(Br)cc12
- IC50 [1]: 0.14 µM

SMILES: c1cc(-c2cnc3[nH]c4cnc(-c5cnoc5)cc4c3c2)ccc1CN1CCCCC1
- IC50 [1]: 0.0011 µM
- EC50 [2]: 0.145 µM
- IC50 (Acetylcholinesterase): 0.659 µM

SMILES: N#Cc1cc2c(cn1)[nH]c1ncc(-c3ccc(CN4CCC(C#N)CC4)cc3)cc12
- IC50 [1]: 0.0116 µM
- EC50 [2]: 0.339 µM
- IC50 (Acetylcholinesterase): 2.69 µM

SMILES: N#Cc1cc2c(cn1)[nH]c1ncc(-c3ccccc3O)cc12
- IC50 [1]: 0.0417 µM
- EC50 [2]: > 5 µM

SMILES: N#Cc1cc2c(cn1)[nH]c1ncc(-c3cccs3)cc12
- IC50 [1]: 0.0202 µM
- EC50 [2]: 0.478 µM

SMILES: N#Cc1cc2c(cn1)[nH]c1ncc(-c3ccc(CN4CCC[C@@H](O)C4)cc3)cc12
- IC50 [1]: 0.0019 µM
- EC50 [2]: 0.118 µM
- IC50 (Acetylcholinesterase): 0.708 µM

SMILES: N#Cc1cc2c(cn1)[nH]c1ncc(-c3ccc(CN4CCC(O)CC4)cc3)cc12
- IC50 [1]: 0.0018 µM
- EC50 [2]: 0.144 µM
- IC50 (Acetylcholinesterase): 0.378 µM

SMILES: CC1(C)CCN(Cc2ccc(-c3cnc4[nH]c5cnc(C#N)cc5c4c3)cc2)CC1
- IC50 [1]: 0.0044 µM
- EC50 [2]: 0.172 µM
- IC50 (Acetylcholinesterase): 0.011 µM

SMILES: Oc1cc2c(cn1)[nH]c1ncc(-c3ccc(CN4CCCCC4)cc3)cc12
- IC50 [1]: 0.863 µM

SMILES: N#Cc1cc2c(cn1)[nH]c1ncc(-c3ccc(N4CCOCC4)cc3)cc12
- IC50 [1]: 0.0787 µM
- EC50 [2]: 0.219 µM

SMILES: c1nnc(-c2cc3c(cn2)[nH]c2ncc(-c4ccc(CN5CCCCC5)cc4)cc23)o1
- IC50 [1]: 0.00095 µM
- EC50 [2]: 0.103 µM
- IC50 (Acetylcholinesterase): 0.45 µM

SMILES: Cn1ccc(-c2cnc3[nH]c4cnc(C#N)cc4c3c2)n1
- IC50 [1]: 0.0338 µM
- EC50 [2]: 2.5 µM

SMILES: OCc1cc2c(cn1)[nH]c1ncc(-c3ccc(CN4CCCCC4)cc3)cc12
- IC50 [1]: 0.0183 µM
- EC50 [2]: 0.447 µM

SMILES: COc1cc2c(cn1)[nH]c1ncc(-c3ccc(CN4CCCCC4)cc3)cc12
- IC50 [1]: 0.0198 µM
- EC50 [2]: 0.986 µM

SMILES: c1cc(-c2cc3c(cn2)[nH]c2ncc(-c4ccc(CN5CCCCC5)cc4)cc23)cnn1
- IC50 [1]: 0.0029 µM
- EC50 [2]: 0.656 µM
- IC50 (Acetylcholinesterase): 1.04 µM

SMILES: CCNc1cnc2[nH]c3cnc(C#N)cc3c2c1
- IC50 [1]: 0.0566 µM
- EC50 [2]: 1.79 µM

SMILES: c1cnc(-c2cc3c(cn2)[nH]c2ncc(-c4ccc(CN5CCCCC5)cc4)cc23)cn1
- IC50 [1]: 0.0023 µM
- EC50 [2]: 0.168 µM
- IC50 (Acetylcholinesterase): 1.21 µM

SMILES: CCN1CCc2sc(-c3cnc4[nH]c5cnc(C#N)cc5c4c3)cc2C1
- IC50 [1]: 0.00078 µM
- EC50 [2]: 0.0509 µM
- IC50 (Acetylcholinesterase): 0.259 µM

SMILES: CCNC(=O)c1cc2c(cn1)[nH]c1ncc(-c3ccc(CN4CCCCC4)cc3)cc12
- IC50 [1]: 0.102 µM
- EC50 [2]: 2.23 µM

SMILES: CN1CCN(c2ccc(-c3cnc4[nH]c5cnc(C#N)cc5c4c3)cc2)CC1
- IC50 (Acetylcholinesterase): 0.018 µM

SMILES: N#Cc1cc2c(cn1)[nH]c1ncc(-c3ccc(CN4CCCCC4)nc3)cc12
- IC50 [1]: 0.0053 µM
- EC50 [2]: 0.54 µM
- IC50 (Acetylcholinesterase): 0.187 µM

SMILES: N#Cc1cc2c(cn1)[nH]c1ncc(-c3ncc[nH]3)cc12
- IC50 [1]: 0.0147 µM
- EC50 [2]: > 5 µM

SMILES: N#Cc1cc2c(cn1)[nH]c1ncc(-c3ccoc3)cc12
- IC50 [1]: 0.0166 µM
- EC50 [2]: 0.18 µM
